Activity calls are given as the source filed them. The calls are words filed in the database; no cut-off is given here.
What was measured:
[1] = test system: Streptococcus pneumoniae; assay: Activity of Streptococcus pneumoniae mevalonate kinase expressed in Escherichia coli assessed as enzyme activity by pyruvate kinase/lactate dehydrogenase coupled assay relative to mevalonate
How it was run: (§1)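 S. pneumoniae MK expressed in E. coli as His6-GST fusion, with tags removed. Lactone analogues were hydrolysed in 2.0 M LiOH (rt, 1 h), titrated to pH 7.0, and used as racemic acids. ADP formation was coupled to NADH oxidation (pyruvate kinase 10.0 units/ml, lactate dehydrogenase 20.0 units/ml), read continuously at 386 nm. Buffer: ATP 4.0 mM, MgCl2 5.0 mM, NADH 0.82 mM, PEP 1.0 mM, KCl 50 mM, β-mercaptoethanol 20.0 mM, Hepes/K+ 50 mM pH 8.0, 25 °C. Progress curves were compared with mevalonate.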

[2] = Binding affinity to Streptococcus pneumoniae mevalonate kinase
[3] = test system: Streptococcus pneumoniae; assay: Activity of Streptococcus pneumoniae mevalonate kinase expressed in Escherichia coli by pyruvate kinase/lactate dehydrogenase coupled assay; how it was run: as §1
[4] = test system: Streptococcus pneumoniae; assay: Activity of Streptococcus pneumoniae phosphomevalonate kinase expressed in Escherichia coli by pyruvate kinase/lactate dehydrogenase coupled assay
How it was run: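 S. pneumoniae PMK was expressed in E. coli as His6-GST fusion, with tags removed. Substrates were the phosphorylated analogues, compared with phosphomevalonate. ADP formation was linked 1:1 to NADH oxidation via pyruvate kinase (10.0 units/ml) and lactate dehydrogenase (20.0 units/ml), monitored at 386 nm. Conditions: ATP 4.0 mM, MgCl2 5.0 mM, NADH 0.82 mM, PEP 1.0 mM, KCl 50 mM, β-mercaptoethanol 20.0 mM, Hepes/K+ 50 mM pH 8.0, 25 °C.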

Activity [1] [%] | Ki [2] [nM] | Activity [3] | Activity [4] | SMILES
< 0.0025 |  |  |  | C=C(C)C(O)(CCO)CC(=O)O (racemic)
 | 500 |  |  | C[C@@](O)(CCOP(=O)(O)OP(=O)(O)O)CC(=O)O [DIPHOSPHOMELAVONATE]
 |  | Active | Active | CCCC(O)(CCO)CC(=O)O (racemic)
 |  | Active | Active | CC(C)CC(O)(CCO)CC(=O)O (racemic)
< 0.0025 |  |  |  | CC(C)C(O)(CCO)CC(=O)O (racemic)
< 0.0025 |  |  |  | CC#CC(O)(CCO)CC(=O)O (racemic)
< 0.0025 |  |  |  | CCCCC(O)(CCO)CC(=O)O (racemic)
 |  | Active | Active | CCC(O)(CCO)CC(=O)O (racemic)
 |  | Active | Active | O=C(O)CC(O)(CCO)C1CC1 (racemic)
 |  | Active | Active | C=CCC(O)(CCO)CC(=O)O (racemic)
 |  | Active | Active | C#CC(O)(CCO)CC(=O)O (racemic)
 |  | Active | Active | C=CC(O)(CCO)CC(=O)O (racemic)

— ChEMBL document CHEMBL1159110, “Mevalonate analogues as substrates of enzymes in the isoprenoid biosynthetic pathway of Streptococcus pneumoniae” (Bioorg Med Chem, 2010)
